Lmaj promast: reduces viability of Leishmania major promastigotes; resazurin fluorescence viability; inhibition, % at 10 µM; 200,000 tested, 9% active; AID 1063; in the data active means inhibition above about 50%;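 further: promastigotes grown with compound for 44 hours at 28 °C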
WT yeast gro inh: growth inhibition of WT yeast, mitochondrial fusion screen | AID 1362 | inhibition, % at 10 µM | mitochondrial fusion phenotypic screen, WT strain | 190,000 tested, 2.1% active; in the data active means inhibition above about 58%; tested in S. cerevisiae
ABCB1 block: blocks JC-1 efflux by human ABCB1 transporter; P08183; CCRF-Adr cells, flow cytometry; inhibition, % at 6.6 µM; 190,000 tested, 0.067% active; AID 1326; in the data active means inhibition above about 40%;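 further: 0% = vehicle and 100% = reference inhibitor; higher value means more JC-1 retained so stronger ABCB1 efflux block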
RAM network inh: inhibitors of the yeast RAM network; inhibition, % at 50 µM; AID 868; S. cerevisiae dse1pr::URA3 reporter, 5-FOA growth OD615, 2 d; analog-sensitive cbk1-as2 kinase mutant strain; 190,000 tested, 1.8% active;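 active means inhibition above a set limit, 3 SD over mean compound inhibition, cut at about 8.4% in these data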;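 further: 0% = DMSO-only wells with no growth and 100% = 10 µM 1-NA-PP1 full growth; inhibition rescues growth on 5-FOA so higher OD means more RAM inhibition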
ABCG2 block: blocks JC-1 efflux by human ABCG2 transporter. Q9UNQ0. IgMXP3 cells, flow cytometry. inhibition, % at 6.6 µM. 190,000 tested, 0.1% active. AID 1325;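 active means inhibition above 80%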;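 further: 0% = DMSO and 100% = nicardipine control wells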
Target sequence (Q9UNQ0 whole entry, looked up): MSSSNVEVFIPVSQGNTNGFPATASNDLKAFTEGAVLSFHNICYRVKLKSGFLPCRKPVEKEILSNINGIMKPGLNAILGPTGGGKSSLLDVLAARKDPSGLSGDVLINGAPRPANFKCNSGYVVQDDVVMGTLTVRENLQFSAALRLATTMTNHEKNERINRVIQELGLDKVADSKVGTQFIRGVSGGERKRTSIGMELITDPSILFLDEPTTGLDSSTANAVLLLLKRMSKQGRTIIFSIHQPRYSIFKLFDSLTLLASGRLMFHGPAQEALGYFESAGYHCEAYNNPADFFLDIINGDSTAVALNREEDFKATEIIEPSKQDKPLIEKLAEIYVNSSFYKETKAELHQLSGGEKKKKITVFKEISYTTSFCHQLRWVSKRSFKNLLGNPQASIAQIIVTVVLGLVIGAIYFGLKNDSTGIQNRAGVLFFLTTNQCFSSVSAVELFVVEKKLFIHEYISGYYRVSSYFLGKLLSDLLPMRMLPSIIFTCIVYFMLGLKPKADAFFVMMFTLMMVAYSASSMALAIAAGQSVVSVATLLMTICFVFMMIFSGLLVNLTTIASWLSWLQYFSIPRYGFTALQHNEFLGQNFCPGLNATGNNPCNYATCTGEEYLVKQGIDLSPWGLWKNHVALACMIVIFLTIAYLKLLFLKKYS
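Test system: IgMXP3 (ABCG2) plus far-red-tagged CCRF-Adr (ABCB1) cells / Amount: 3 million cells/mL in well / Reagent: JC-1 transporter substrate / Timing: 10 min compound exposure, 25 °C / Signal: flow cytometry, 530 nm JC-1 signal / Read-out: percent efflux inhibition, scaled nicardipine 100% to DMSO 0% / Benchmarks: nicardipine as high control, DMSO as low control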
Active calls of the source: *; nt = no result given. Most compounds without a hit are left out; they make up all but 12% or so of the library.

SMILES | Lmaj promast | WT yeast gro inh | ABCB1 block | RAM network inh | ABCG2 block
NC(=S)N/N=C/c1ccc(Br)o1 | -4 | -43 | 0 | 0 | 1
O=C(CCNS(=O)(=O)c1ccc(Br)s1)Nc1ccc(Cl)cc1 | 81* | 18 | 0 | 4 | 2
CCOC(=O)c1c(C)[nH]c(C)c1C(=O)COC(=O)c1cccc(S(=O)(=O)NC)c1 | 80* | -12 | 1 | -1 | 19
COc1ccc(/C=C(\C#N)C(=O)OCC(=O)Nc2ccc(-c3nc4ccc(C)cc4s3)cc2)cc1 | -2 | -10 | -1 | 1 | -1
CCOC(=O)c1cc(-c2ccc(C)cc2)n(CCC(=O)NCCN(C)C)c1C | 23 | 0 | 4 | 0 | 28
Cc1ccc(C)c(NC(=O)C(c2ccccc2)N2CCOCC2)c1 (stereo not drawn) | 6 | 4 | 2 | -1 | 3
COc1ccc(CSc2nc(C)cc(C)c2S(C)(=O)=O)cc1 | 1 | 16 | 0 | 2 | 2
O=C(NCCOc1ccccc1)c1ncn[nH]1 | -7 | 3 | 1 | 3 | 5
O=C(O)C1CCN(C(=O)c2ccccc2Cl)CC1 | -5 | -4 | 1 | 0 | 2
COC(CN(C(=O)CCl)C(C(=O)NC1CCCC(C)C1C)c1ccc(C)cc1)OC (stereo not drawn) | 100* | 6 | nt | 0 | 20
COc1ccc(OC)c(-c2cc(C(=O)Nc3cccc(Cl)c3)no2)c1 | 32 | 30 | 0 | 2 | 3
O=C(N/N=C\c1c(O)ccc2ccccc12)c1ccc(Cn2cccn2)o1 | 98* | 5 | 0 | 6 | 0
Cc1ccc(-n2c3c(cc(C(=O)NCc4ccco4)c2=O)C(=O)CC(C)(C)C3)cc1 | 51* | 12 | 1 | 2 | 1
Cc1cc(NC(=O)Cn2nc([N+](=O)[O-])c(Br)c2C)no1 | -1 | -4 | 0 | 1 | 1
O=C(N/N=C/c1ccc2cccc(OCc3ccccc3)c2n1)c1ccc(Cl)cc1 | 68* | 4 | 0 | 3 | 1
CCSCCc1nnc(NC(=O)Nc2cccc(C(F)(F)F)c2)s1 | 5 | 18 | 0 | 4 | 7
Cc1cc2n(n1)C(c1cn(-c3ccccc3)nc1C)Nc1c(C)cccc1-2 (stereo not drawn) | 29 | 14 | 1 | 2 | 10
O=C(CSc1nnc(CN2CCCCC2)n1-c1ccccc1)c1ccc2c(c1)OCO2 | -7 | 34 | 2 | 2 | 5
CC(=O)OCC1(C)CN(c2ccccc2)NC1=O (stereo not drawn) | 6 | -9 | 1 | 1 | 2
Cc1sc2nc3c4ccccc4c(NCc4ccco4)nn3c(=O)c2c1C | 9 | 63* | 1 | 5 | 2
CC1CN(CN2C(=O)c3ccccc3C2=O)CC(C)O1 (stereo not drawn) | -4 | 13 | 0 | 1 | 1
CCNC(=S)NNC(=O)c1cc(C2CC2)nc2ccccc12 | -6 | -10 | 1 | 0 | 4
CC(/C=C/c1cccc([N+](=O)[O-])c1)=N\NC(=O)c1ccncc1 | 55* | -13 | 2 | -1 | 32
Cc1ccc(C(c2nnnn2Cc2cccs2)N2CCN(C(=O)c3ccco3)CC2)cc1 (stereo not drawn) | 58* | 12 | 2 | 1 | 2
CC(=O)Nc1ccc(S(=O)(=O)Oc2ccc3c(c2)C(C)=CC(C)(C)N3)cc1 | 25 | -1 | 1 | 1 | 10
SMILES | Lmaj promast | WT yeast gro inh | ABCB1 block | RAM network inh | ABCG2 block
Cc1ccccc1S(=O)(=O)c1c(C)cc(C)n(C(C)C)c1=O | 89* | 11 | 1 | 0 | 4
CCn1c(=O)c(C(=O)Nc2ncccc2C)c(O)c2ccccc21 | 3 | 59* | 1 | 0 | 8
CCN1CCN(C(=O)CCCn2c(C)c3cnn(-c4ccccc4)c(=O)c3c2C)CC1 | 69* | -9 | 0 | 0 | 1
CC(=O)Nc1ccc(NC(=O)CCCN2C(=O)c3ccccc3C2=O)cc1 | -4 | 2 | 0 | 0 | 3
COC(=O)c1cc(NC(=O)Cc2cc(OC)c(OC)c(OC)c2)cc(C(=O)OC)c1 | 2 | 5 | 1 | 1 | 4
O=C(C1CCCO1)N1CCN(C(c2ccccc2)c2ccccc2)CC1 (stereo not drawn) | 96* | -3 | 2 | 3 | 5
N#Cc1nc(-c2ccco2)oc1N1CCC(Cc2ccccc2)CC1 | -5 | 29 | 0 | 9.7* | 2
O=C(CCc1nc2ccccc2c(=O)[nH]1)OCc1cccc(C(F)(F)F)c1 | 63* | 9 | 1 | 2 | 8
CCC(O)(c1ccc(OC)cc1)C(CN1CCOCC1)c1ccccc1 (stereo not drawn) | 9 | -10 | 5 | 0 | 9
O=C(NCc1ccc(Cl)cc1)c1cccc(NC(=O)c2ccccc2)c1 | 55* | -3 | nt | 1 | 9
CC(C)Cn1cnc2c(c1=O)c1nc3ccccc3nc1n2Cc1ccc2c(c1)OCO2 | 14 | 2 | 0 | 3 | 0
CC(C)c1ccc(NC(=O)c2sccc2-n2cccc2)cc1 | 14 | 67* | 0 | 8.6* | 2
CC1(C)NC(=O)N(CCCCOc2ccc(Cl)cc2C=O)C1=O | 57* | -8 | 1 | 2 | 17
Cc1cccc(S(=O)(=O)c2c(N)n(/N=C/c3ccco3)c3nc4ccccc4nc23)c1 | 53* | 3 | 0 | 6 | 0
CCCCNCCOCCOc1ccccc1-c1ccccc1 | 92* | 10 | 0 | -2 | 0
OCC1(Cc2cccc(C(F)(F)F)c2)CCN(Cc2cc(F)cc(F)c2)CC1 | 86* | 69* | 0 | 1 | 7
COc1ccc(S(=O)(=O)Nc2ccc(CC#N)cc2)cc1 | -4 | 0 | 0 | 0 | 2
CCN(CC)S(=O)(=O)c1ccc(OC)c(NC(=O)c2cc(=O)[nH]c3ccccc23)c1 | -3 | 15 | 0 | 2 | 4
CCOC(=O)/C(C#N)=C/c1cc2ccccc2nc1N1CCOCC1 | -3 | 1 | 1 | 1 | 7
CCN(CC)C(=O)c1ccc2c(c1)nnn2C | -10 | 6 | nt | 1 | 1
C/C(=N\Nc1ccc(F)cc1F)c1cccs1 | -7 | 34 | 0 | -1 | 2
COc1ccc(NC(=O)/C(C#N)=C\C=C\c2ccco2)cc1 | -1 | 10 | 0 | 3 | 4
Cc1cc(C)n(C(=O)CCCn2cc([N+](=O)[O-])cn2)n1 | 4 | 2 | 1 | 1 | 6
CN1CCN(CC(O)COc2ccc(OCC(O)CN3CCN(C)CC3)cc2)CC1 (stereo not drawn) | 0 | -7 | 0 | -1 | 3
CCOC(=O)CCCCC(=O)c1[nH]c(=O)[nH]c1CSc1nnc2c3ccccc3n(C(C)C)c2n1 | -2 | 13 | -1 | 4 | 2
OCC1(Cc2ccc(Cl)cc2)CCN(Cc2ccc3nsnc3c2)CC1 | 88* | 44 | 0 | 1 | 1
